# Screens as filed in PubChem BioAssay.
# RGS4 inh – human RGS4 inhibition; P49798; HEK293 M3R/RGS4 inducible, Fluo-4 calcium flux; hits give high values; triggered by carbachol at its EC20; B-score at 10 µM; 0.45% of 310,000 active; AID 463165;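 active = B-score, a plate-corrected calcium signal, over three deviations above library mean, with baseline fluorescence within five deviations of library mean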;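 note: RGS4 expression induced by doxycycline in cells with stable M3 receptor; B-score is computed from the integrated fluorescence ratio over baseline after carbachol; higher B-score means a larger calcium signal and so more RGS4 inhibition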
# Target sequence (P49798 whole entry, looked up): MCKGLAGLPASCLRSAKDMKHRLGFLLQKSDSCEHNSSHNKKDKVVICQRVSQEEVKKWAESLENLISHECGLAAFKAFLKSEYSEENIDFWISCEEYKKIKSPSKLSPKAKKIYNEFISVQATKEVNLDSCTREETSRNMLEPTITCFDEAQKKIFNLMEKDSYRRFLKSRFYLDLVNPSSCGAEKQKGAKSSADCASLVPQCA
# MrgX1 PAM – allosterically activates human MrgX1 receptor signaling. AID 588675. 0.63% of 310,000 active. Q96LB2. B-score at 10 µM. MrgX1-HEK293, Fluo-4 calcium flux, FDSS; hits give high values;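 active = plate-corrected calcium response at least 3 library SD above typical, normal starting fluorescence, not activating the receptor alone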;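 note: compound read alongside a low EC10 to EC30 dose of BAM8-22 agonist; peak minus trough fluorescence over baseline measured at the second addition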
# Target sequence (Q96LB2 whole entry, looked up): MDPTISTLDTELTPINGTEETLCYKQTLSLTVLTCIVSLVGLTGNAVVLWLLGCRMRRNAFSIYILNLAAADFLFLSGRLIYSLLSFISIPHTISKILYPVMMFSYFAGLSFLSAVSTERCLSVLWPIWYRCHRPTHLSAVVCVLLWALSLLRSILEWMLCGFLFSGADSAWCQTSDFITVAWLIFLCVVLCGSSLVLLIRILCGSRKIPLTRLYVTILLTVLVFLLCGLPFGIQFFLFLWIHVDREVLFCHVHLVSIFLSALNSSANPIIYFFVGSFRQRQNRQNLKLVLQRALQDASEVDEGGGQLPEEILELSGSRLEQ
# MrgX1 agonist – human MrgX1 receptor agonism, primary screen; MrgX1-HEK293 cells, Fluo-4 calcium fluorescence, agonist mode; hits give high values; B-score at 10 µM; 0.44% of 310,000 active; Q96LB2;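 active = calcium response B-score plate-corrected fluorescence ratio at least 3 library SD, with starting fluorescence B-score inside 5 SD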
#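 Test system: HEK293 cells stably expressing human MrgX1 receptor; Input: fifteen thousand cells per well; Dosing: compound delivered in addition one of three; Schedule: overnight seeding, then 1 h dark dye loading; Technique: Fluo-4 NW calcium fluorescence; Measure: B-scored fluorescence response ratio; Controls: positive and negative controls per plate.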
# RGS4 pot – potentiators or activators of RGS4; 0.92% of 310,000 active; B-score at 10 µM; HEK293 M3R/inducible RGS4, carbachol calcium flux Fluo4; hits give low values;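 active = B-score of the integrated calcium signal more than 4 SD below the library mean, with starting fluorescence not abnormally high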;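 note: negative B-score means reduced calcium response which marks RGS4 activation or potentiation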
#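 Test system: HEK293 cells with stable M3R and inducible RGS4; also added: carbachol at ECmax as muscarinic agonist stimulus; schedule: dye loading 30 min 37 °C, buffer rest 30 min RT; technique: kinetic calcium fluorescence imaging with Fluo4-AM dye, 2 µM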
# MrgX1 antagonist – antagonists of human MrgX1 receptor; Q96LB2; MRGX1-HEK293 calcium flux, Fluo-4, BAM8-22 antagonism; hits give low values; B-score at 10 µM; 1.3% of 310,000 active;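 active = calcium-response B-score plate-corrected more than 3 library SD below zero, starting fluorescence within 5 deviations, no agonist response on first addition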;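 note: peak minus trough fluorescence over baseline after final BAM8-22 challenge near maximal dose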
# * hit, by the source's call; i = inactive; x = no result given. Hits are enriched below; roughly 3.5% of the tested compounds scored in any of these assays.
SMILES,RGS4 inh,MrgX1 PAM,MrgX1 agonist,RGS4 pot,MrgX1 antagonist
Cc1ccc(S(=O)(=O)N2[C@@H](c3ccc(F)cc3)C(C(=O)O)=CC[C@H]2c2ccc3c(c2)OCO3)cc1,x,9.5*,i,x,i
Nc1c(C(=O)C2CC2)sc2nc(-c3ccccc3)cc(C(F)(F)F)c12,i,i,i,-9.3*,i
O=C(CCc1nnc(CCCCc2ccccc2)o1)NCCC1CCCCO1 (stereo not given),i,i,i,i,i
COc1ccc(-c2nc(N3CCCC3)[nH]c(=O)c2C#N)cc1,i,i,i,i,i
Cc1nc(C)c(-c2csc(Nc3cccc(O)c3)n2)s1,i,i,i,i,i
Cc1cc(C)c(C)c(S(=O)(=O)N2CCC(C(=O)OCC(=O)N3c4ccccc4NC(=O)C3(C)C)CC2)c1C,i,i,i,-7*,i
CC(=O)c1cccc(NC(=O)COc2ccc(S(=O)(=O)N3CCCCC3)cc2)c1,i,i,i,i,i
COc1ccc(CNS(=O)(=O)CCNC(=O)c2cccc(OC)c2)cc1,i,i,i,i,i
COc1ccc(-n2ncc3c(N4CCN(Cc5ccccc5)CC4)ncnc32)cc1,i,i,i,-7.4*,i
O=S(=O)(Cc1ccccc1)N=Nc1c(O)[nH]c2ccc(Br)cc12,i,10*,i,i,i
O=C(NCC1CCCCC1)c1cccnc1Cl,i,i,i,i,i
NNC(=O)CCc1nc2ccc(O)cc2[nH]1,i,i,i,i,i
COc1ccccc1C(=O)NC(=Nc1nc2ccccc2o1)NC(=O)c1ccccc1OC,i,i,i,-7.2*,i
CCc1ccc(/C=N\n2cnnc2)cc1,i,i,i,i,i
Cc1ccccc1OCC(=O)NNC(=O)C1CCN(c2ncnc3sc(C)c(C)c23)CC1,i,i,i,i,i
COc1ccc(OC)c(S(=O)(=O)Nc2ccc(OCC(=O)O)cc2)c1,i,i,i,i,i
CC(=O)Nc1ccc(S(=O)(=O)N2CCN(CCN3CCOCC3)CC2)cc1Cl,i,i,i,i,i
O=C(O)c1ccc(/C=N/NC(=O)c2ccc(NS(=O)(=O)c3cccs3)cc2)cc1,i,i,i,i,i
CC(C)CS(=O)(=O)C1=NSC2=NC(=O)/C(=C\c3ccc(OC(=O)c4ccco4)cc3)C(=N)N21,i,15*,i,i,i
CCCCc1ccc(C2C(C#N)=C(N)SC(N)=C2C#N)s1,x,i,i,x,-9.6*
C=CC[n+]1c(-c2ccc(OC)c(OC)c2)csc1NNC(=O)Nc1ccccc1,i,i,i,i,-4.6*
Cc1ccc(NC(=O)c2ccc3ccccc3n2)cc1S(=O)(=O)N(C)C,i,i,i,i,i
CC1(C)COCN1S(=O)(=O)c1ccc(C(=O)Nc2nnc(-c3ccc(Cl)s3)o2)cc1,i,i,80*,i,i
CC(/C=N/NC(=O)Cc1cccn1C)=C\c1ccccc1,i,12*,i,i,i
COc1ccc(-c2csc(NC(=S)NC(=O)c3cccs3)n2)cc1OC,i,x,x,-7.3*,x
SMILES,RGS4 inh,MrgX1 PAM,MrgX1 agonist,RGS4 pot,MrgX1 antagonist
COCC(C)NC(=O)c1cc2c(ccc3ccccc32)oc1=O (stereo not given),i,i,i,i,i
COCCCN1C(=O)C(=O)/C(=C(/O)c2ccc(S(=O)(=O)N3CCCCC3)cc2)C1c1cccc(OC)c1 (stereo not given),i,i,i,i,i
N#CCCS(=O)(=O)c1nnnn1-c1ccccc1,x,i,42*,x,i
Cc1cccc(N(C(=O)CCC(=O)Nc2nccs2)C(C(=O)NC(C)(C)C)c2ccc(O)cc2)c1 (stereo not given),i,i,i,i,i
Cc1cc(NC(=O)CCC(=O)N(CC(C)C)C(C(=O)NC(C)(C)C)c2ccccc2Cl)no1 (stereo not given),i,i,i,i,i
COc1cccc(N2CCN(c3ncnc4c3cnn4-c3ccc(C)cc3C)CC2)c1,i,i,i,-7*,i
O=C(NNC(=O)c1ccccc1Cl)c1cc2cc(OC(F)(F)F)ccc2[nH]1,i,7.5*,i,i,i
CCOC(=O)/C(C#N)=C/c1c(N2CCN(c3ccccc3)CC2)nc2c(C)cccn2c1=O,i,i,i,-7.8*,i
COc1ccc(C(=O)NC2CCN(S(=O)(=O)c3ccc(C)cc3)CC2)cc1,i,i,i,i,i
O=[N+]([O-])c1cc(C(F)(F)F)ccc1NCCCCNS(=O)(=O)c1ccc(Cl)cc1,i,i,i,i,i
COc1ccc(C2=C(Nc3ccc(F)cc3)c3ccccc3C2=O)cc1,i,i,i,i,i
O=C(CNC(=O)c1ccccc1F)OCC(=O)c1ccc(Cl)s1,i,i,i,i,i
CCN(CC)c1ccc(/C=N/NC(=O)c2cc(C)nc3ccccc23)cc1,i,i,i,i,i
CC(=O)Nc1ccc(S(=O)(=O)NNC(=O)NC23CC4CC(CC(C4)C2)C3)cc1,i,i,i,i,i
COc1ccc(C(=O)N/C=C/n2cnc3cc(C(F)(F)F)ccc32)cc1,i,i,i,i,i
O=C1Nc2ccccc2/C1=C/c1ccccc1Cl,i,i,i,i,i
C=C1CC(C(=O)N/N=C/c2ccc(O)cc2)C1,i,i,i,i,-5.9*
CC1=NNC(=O)/C1=C\c1cn(-c2ccccc2)nc1-c1cccs1,i,i,i,i,-6.5*
O=C1/C(=C/c2ccccn2)SC(=S)N1NS(=O)(=O)c1ccccc1,i,8.9*,i,i,-5.3*
Cc1ccccc1NC(=O)CSc1nnc(C)c2ccccc12,i,i,i,i,i
O=C(NCC1CCCO1)/C(=C/c1ccccc1)NC(=O)c1ccccc1 (stereo not given),i,i,i,i,i
CCCCN(C)CCCNC(=O)c1cn(CC)c2ccc(S(=O)(=O)N3CCc4ccccc4C3)cc2c1=O,i,i,i,-7.7*,i
CCN(c1ccccc1)S(=O)(=O)c1ccc(C(=O)N(CCN(C)C)c2nc3c(F)cc(F)cc3s2)cc1,14*,i,i,i,i
